Measurements taken from ChEMBL document CHEMBL4024729, “Copalic acid analogs down-regulate androgen receptor and inhibit small chaperone protein” (Bioorg Med Chem Lett, 2017).
Active and inactive are the calls of the source. The calls are words filed in the database; no cut-off is given here.

Assays:
[1] = biological target: Heat shock protein beta-1 (Homo sapiens) (UniProt P04792); experiment: Inhibition of heat shock protein 27 in human LNCaP cells assessed as decrease in AR protein level at 20 uM after 48 hrs by Western blot method; format: cell-based
Summary of the method: (§1)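 LNCaP cells treated with DMSO or compound for 48 h. Whole-cell extracts probed by Western blot with specific antibodies against AR and β-actin. Three independent experiments.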

[2] = biological target: Heat shock protein beta-1 (Homo sapiens) (UniProt P04792); experiment: Inhibition of heat shock protein 27 in human LNCaP cells assessed as decrease in AR protein level at 200 uM after 48 hrs by Western blot method; format: cell-based; summary of the method: as §1
LNCaP = experiment: Growth inhibition of human LNCAP cells after 72 hrs by MTT assay; format: functional, cell-based
Summary of the method: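 LNCaP cells treated with DMSO or a range of compound concentrations, four replicates each, for 72 h. Viability read by MTT assay.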

[3] = biological target: Heat shock protein beta-1 (Homo sapiens) (UniProt P04792); experiment: Inhibition of heat shock protein 27 in human LNCaP cells assessed as decrease in AR protein level after 48 hrs by Western blot method; format: cell-based; summary of the method: as §1
Homo sapiens = species on record: Homo sapiens; experiment: Inhibition of alpha crystallin (unknown origin) assessed as increase in DTT induced insulin aggregation at 10 uM pretreated for 5 mins followed by DTT addition measured after 45 mins
Summary of the method: (§2)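 Insulin 1 mg/ml stock and alpha-crystallin 5 mg/ml stock mixed in PBS containing compound. Incubated 5 min at 37 °C, then aggregation started with 1 M DTT stock. A400 followed for 45 min at 37 °C. Controls were insulin with or without alpha-crystallin in 0.1% DMSO. Triplicate wells; three independent experiments.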

[4] = biological target: Heat shock protein beta-1 (Homo sapiens) (UniProt P04792); experiment: Inhibition of heat shock protein 27 in human LNCaP cells assessed as decrease in AR protein level at 5 uM after 48 hrs by Western blot method; format: cell-based; summary of the method: as §1
[5] = Effect on DTT interaction with insulin at <= 10 uM measured after 45 mins; summary of the method: as §2

Sequence of Heat shock protein beta-1 (Homo sapiens) (P04792 whole entry): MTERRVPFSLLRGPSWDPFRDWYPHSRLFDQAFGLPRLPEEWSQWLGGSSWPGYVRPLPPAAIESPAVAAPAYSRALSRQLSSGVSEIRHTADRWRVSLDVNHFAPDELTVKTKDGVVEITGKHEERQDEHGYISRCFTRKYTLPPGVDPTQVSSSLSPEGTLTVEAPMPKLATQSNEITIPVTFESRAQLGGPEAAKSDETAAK

| Compound | AR protein decrease (active/not active) [1] | inhibition [2] | also measured |
| --- | --- | --- | --- |
| C=C1CC[C@@H]2C(C)(C)CCC[C@@]2(C)[C@@H]1CC/C(C)=C/C(=O)Nc1ccc(I)cc1 | Active |  |  |
| C[C@@H]1CC[C@@]2(C)C(C(=O)O)=CCC[C@@H]2[C@@]1(C)CCc1ccoc1 |  | Active |  |
| C=C1CC[C@@H]2C(C)(C)CCC[C@@]2(C)[C@@H]1CC/C(C)=C/C(=O)Nc1ccc(OC)cc1 | Active |  | IC50 (LNCaP): 1.73 µM; inhibition [3]: Dose-dependent effect; inhibition (Homo sapiens): Active; inhibition [4]: Active; Activity [5]: inactive |
| C=C1CC[C@@H]2C(C)(C)CCC[C@@]2(C)[C@@H]1CC/C(C)=C/C(=O)Nc1cccc(Br)c1 | Active |  |  |
| C=C1CC[C@@H]2C(C)(C)CCC[C@@]2(C)[C@@H]1CC/C(C)=C/C(=O)NCCc1ccccc1 | Active |  |  |
| C=C1CC[C@@H]2C(C)(C)CCC[C@@]2(C)[C@@H]1CC/C(C)=C/C(=O)Nc1ccc(C#N)cc1 | Active |  | IC50 (LNCaP): 9.81 µM; inhibition [3]: Dose-dependent effect; inhibition (Homo sapiens): Active |
| C=C1CC[C@@H]2C(C)(C)CCC[C@@]2(C)[C@@H]1CC/C(C)=C/C(=O)Nc1ccc(C)cc1 | Active |  |  |
| C=C1CC[C@@H]2C(C)(C)C(OC(C)=O)CC[C@@]2(C)[C@@H]1CC/C(C)=C/C(=O)O (stereo partly drawn) |  | Active |  |
| C=C1CC[C@@H]2C(C)(C)CCC[C@@]2(C)[C@@H]1CC/C(C)=C/C(=O)O | inactive | Active |  |
